Activity calls are given as the source filed them. No cut-off for these calls is given here.
Assays:
K562 [1] = experiment: Cell cycle arrest in human K562 cells assessed as accumulation at G1-phase at 2.5 uM after 24 hrs by propidium iodide staining based flow cytometry (reference value: 27.5%)
K562 [2] = experiment: Downregulation of MMP2 protein expression in human K562 cells assessed as MMP2 positive population at 10 uM after 48 hrs by FITC staining based flow cytometry (reference value: 98.4%)
Neutrophil collagenase = Neutrophil collagenase (Homo sapiens, UniProt P22894); experiment: Inhibition of recombinant human MMP8 (Phe99 to Gln269 residues) expressed in Escherichia coli using Ac-Pro-Leu-Gly-S-Leu-Leu-Gly-OEt as substrate after 1 hr measured at 1 min time interval for 30 mins by microplate photometric method
In short: (§1)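 Commercial MMP kits; compound preincubated with enzyme before chromogenic substrate was added. Reactions at 37 °C for 1 h, with at least six inhibitor concentrations in triplicate. Absorbance at 410 nm read every 1 min for 30 min. NNGH used as reference inhibitor. IC50 taken from semi-logarithmic dose-response plots.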

K562 [3] = experiment: Downregulation of MMP2 protein expression in human K562 cells assessed as MMP2 positive population at 2.5 uM after 48 hrs by FITC staining based flow cytometry (reference value: 98.4%)
K562 [4] = experiment: Induction of apoptosis in human K562 cells assessed as early apoptotic cells at 5 uM after 48 hrs by Annexin V-FITC/propidium iodide staining based flow cytometry (reference value: 9.6%); type: functional
K562 [5] = experiment: Induction of apoptosis in human K562 cells assessed as live cells at 10 uM after 48 hrs by Annexin V-FITC/propidium iodide staining based flow cytometry (reference value: 90.1%); type: functional
K562 [6] = experiment: Downregulation of MMP2 protein expression in human K562 cells up to 10 uM after 48 hrs by Western blot method; type: functional, cell-based
In short: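 K562 cells (~2×10^6) grown 48 h, then treated. Lysed on ice in Tris-HCl pH 7.5 buffer with CHAPS and glycerol. 50 µg protein run on 12% SDS-PAGE (15% for β-tubulin) and blotted to PVDF. Probed with anti-MMP-2 and anti-β-tubulin (1:1000) overnight at 4 °C, then ALKP secondary antibody and DAB development. Band intensity normalised to β-tubulin; mean ± SD.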

K562 [7] = experiment: Induction of apoptosis in human K562 cells assessed as increase in early apoptotic cells at 2.5 to 10 uM after 48 hrs by Annexin V-FITC/propidium iodide staining based flow cytometry relative to control; type: functional
K562 [8] = experiment: Induction of apoptosis in human K562 cells assessed as early apoptotic cells at 10 uM after 48 hrs by Annexin V-FITC/propidium iodide staining based flow cytometry (reference value: 9.6%); type: functional
[9] = biological target: 72 kDa type IV collagenase (Homo sapiens, UniProt P08253); experiment: Inhibition of recombinant human MMP2 (Tyr110 to Asp452 residues) using Ac-Pro-Leu-Gly-S-Leu-Leu-Gly-OEt as substrate after 1 hr measured at 1 min time interval for 30 mins by microplate photometric method
In short: as §1

K562 [10] = experiment: Cell cycle arrest in human K562 cells assessed as accumulation at G1-phase at 5 uM after 48 hrs by propidium iodide staining based flow cytometry (reference value: 27.5%); type: functional
K562 [11] = experiment: Cell cycle arrest in human K562 cells assessed as accumulation at G1/S-phase at 2.5 uM after 24 hrs by propidium iodide staining based flow cytometry (reference value: 21.8%)
[12] = biological target: Macrophage metalloelastase (Homo sapiens, UniProt P39900); experiment: Inhibition of recombinant human MMP12 (Phe99 to Leu271 residues) expressed in Escherichia coli using Ac-Pro-Leu-Gly-S-Leu-Leu-Gly-OEt as substrate after 1 hr measured at 1 min time interval for 30 mins by microplate photometric method
In short: as §1

K562 [13] = experiment: Induction of apoptosis in human K562 cells assessed as necrotic cells at 2.5 uM after 48 hrs by Annexin V-FITC/propidium iodide staining based flow cytometry (reference value: 0%); type: functional
K562 [14] = experiment: Cell cycle arrest in human K562 cells assessed as accumulation at G1-phase at 10 uM after 48 hrs by propidium iodide staining based flow cytometry (reference value: 27.5%); type: functional
K562 [15] = experiment: Induction of apoptosis in human K562 cells assessed as live cells at 5 uM after 48 hrs by Annexin V-FITC/propidium iodide staining based flow cytometry (reference value: 90.1%); type: functional
K562 [16] = experiment: Induction of apoptosis in human K562 cells assessed as early apoptotic cells at 2.5 uM after 48 hrs by Annexin V-FITC/propidium iodide staining based flow cytometry (reference value: 9.6%); type: functional
K562 [17] = experiment: Induction of apoptosis in human K562 cells assessed as increase in late apoptotic cells at 2.5 to 10 uM after 48 hrs by Annexin V-FITC/propidium iodide staining based flow cytometry relative to control; type: functional
K562 [18] = experiment: Induction of apoptosis in human K562 cells assessed as necrotic cells at 10 uM after 48 hrs by Annexin V-FITC/propidium iodide staining based flow cytometry (reference value: 0%); type: functional
K562 [19] = experiment: Induction of apoptosis in human K562 cells assessed as late apoptotic cells at 2.5 uM after 48 hrs by Annexin V-FITC/propidium iodide staining based flow cytometry (reference value: 0.3%); type: functional
K562 [20] = experiment: Downregulation of MMP2 protein expression in human K562 cells assessed as MMP2 negative population at 5 uM after 48 hrs by FITC staining based flow cytometry (reference value: 1.6%)
K562 [21] = experiment: Induction of apoptosis in human K562 cells assessed as necrotic cells at 5 uM after 48 hrs by Annexin V-FITC/propidium iodide staining based flow cytometry (reference value: 0%); type: functional
K562 [22] = experiment: Cell cycle arrest in human K562 cells assessed as accumulation at G2/M-phase at 10 uM after 24 hrs by propidium iodide staining based flow cytometry (reference value: 35.3%)
K562 [23] = experiment: Cell cycle arrest in human K562 cells assessed as accumulation at G2/M-phase at 5 uM after 48 hrs by propidium iodide staining based flow cytometry (reference value: 35.3%); type: functional

Chain of Macrophage metalloelastase (P39900 whole entry): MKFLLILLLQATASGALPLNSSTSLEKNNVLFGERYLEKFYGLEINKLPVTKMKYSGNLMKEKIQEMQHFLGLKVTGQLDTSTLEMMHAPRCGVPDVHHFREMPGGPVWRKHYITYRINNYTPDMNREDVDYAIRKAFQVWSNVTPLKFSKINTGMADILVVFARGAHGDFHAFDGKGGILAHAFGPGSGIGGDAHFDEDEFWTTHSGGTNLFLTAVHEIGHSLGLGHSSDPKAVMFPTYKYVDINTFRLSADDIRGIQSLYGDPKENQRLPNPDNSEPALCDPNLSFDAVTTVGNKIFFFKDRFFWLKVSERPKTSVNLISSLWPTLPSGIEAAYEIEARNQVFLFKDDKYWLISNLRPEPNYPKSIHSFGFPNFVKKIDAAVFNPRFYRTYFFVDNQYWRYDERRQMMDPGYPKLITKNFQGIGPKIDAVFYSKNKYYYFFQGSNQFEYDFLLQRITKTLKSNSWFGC
Chain of 72 kDa type IV collagenase (P08253 whole entry): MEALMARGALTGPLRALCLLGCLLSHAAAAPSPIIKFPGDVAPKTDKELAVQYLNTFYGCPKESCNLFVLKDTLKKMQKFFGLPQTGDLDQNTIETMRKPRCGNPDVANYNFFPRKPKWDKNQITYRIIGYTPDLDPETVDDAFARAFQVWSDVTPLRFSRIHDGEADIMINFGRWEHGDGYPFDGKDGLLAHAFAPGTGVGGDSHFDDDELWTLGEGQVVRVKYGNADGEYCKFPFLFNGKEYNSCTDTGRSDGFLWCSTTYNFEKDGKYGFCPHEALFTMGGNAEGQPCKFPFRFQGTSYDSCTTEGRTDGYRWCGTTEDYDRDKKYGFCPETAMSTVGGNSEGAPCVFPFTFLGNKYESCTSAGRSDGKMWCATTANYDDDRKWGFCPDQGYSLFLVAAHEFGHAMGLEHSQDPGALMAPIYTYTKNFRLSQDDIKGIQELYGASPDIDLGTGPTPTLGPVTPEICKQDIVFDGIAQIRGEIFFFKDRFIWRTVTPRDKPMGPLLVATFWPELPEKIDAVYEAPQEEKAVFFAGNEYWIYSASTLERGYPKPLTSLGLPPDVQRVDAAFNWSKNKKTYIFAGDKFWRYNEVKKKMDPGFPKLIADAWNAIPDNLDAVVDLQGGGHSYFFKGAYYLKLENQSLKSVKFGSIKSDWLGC
Chain of Neutrophil collagenase (P22894 whole entry): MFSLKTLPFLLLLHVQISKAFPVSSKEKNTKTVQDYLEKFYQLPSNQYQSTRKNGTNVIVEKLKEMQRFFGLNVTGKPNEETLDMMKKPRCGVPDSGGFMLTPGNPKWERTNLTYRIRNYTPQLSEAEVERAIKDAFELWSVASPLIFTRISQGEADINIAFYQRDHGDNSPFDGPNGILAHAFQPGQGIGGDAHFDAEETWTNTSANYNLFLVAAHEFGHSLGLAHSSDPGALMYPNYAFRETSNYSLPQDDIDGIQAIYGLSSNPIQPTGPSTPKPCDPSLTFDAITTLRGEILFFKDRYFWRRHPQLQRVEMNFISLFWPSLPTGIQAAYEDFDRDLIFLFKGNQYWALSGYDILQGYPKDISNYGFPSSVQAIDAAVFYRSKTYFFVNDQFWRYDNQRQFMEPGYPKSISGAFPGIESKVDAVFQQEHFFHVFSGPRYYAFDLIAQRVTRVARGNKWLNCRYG

CCCCCNC(=O)CC[C@H](NS(=O)(=O)c1ccc([N+](=O)[O-])cc1)C(=O)O
Activity (K562 [1]): 30.7% | Activity (K562 [2]): 15.6% | IC50 (Neutrophil collagenase): > 500 µM | Activity (K562 [3]): 26.3% | Activity (K562 [4]): 15.4% | Activity (K562 [5]): 74% | Activity (K562 [6]): Active | fold change (FC) (K562 [7]): <=300 | Activity (K562 [8]): 15.4% | IC50 [9]: 4.8 µM | Activity (K562 [10]): 33.4% | Activity (K562 [11]): 20% | IC50 [12]: 493 µM | Activity (K562 [13]): 0.5% | Activity (K562 [14]): 39.8% | Activity (K562 [15]): 76% | Activity (K562 [16]): 14.3% | fold change (FC) (K562 [17]): <=300 | Activity (K562 [18]): 0.4% | Activity (K562 [19]): 11.6% | Activity (K562 [20]): 81.1% | Activity (K562 [21]): 0.1% | Activity (K562 [22]): 23.1% | Activity (K562 [23]): 32.2%
